Assays:
[1] = Drug metabolism in human liver microsomes assessed as stability after 2 hrs relative to control by liquid chromatography-tandem mass spectrometry; assay type: ADME; settings: read-out: Stability
Procedure, shortened: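 Pooled human liver microsomes (1 mg/ml) were incubated at 37°C with substrate (5 µM final), 1 mM β-NADPH and 3.3 mM MgCl2 in 0.1 M phosphate buffer, with or without 5 mM reduced GSH. Aliquots were taken from 1 to 120 min and quenched in ice-cold acetonitrile containing internal standard. LC-MS/MS peak-area ratios to internal standard were normalised to the 1-min sample.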

[2] = Drug metabolism in human liver microsomes assessed as stability during first 5 mins relative to control in presence of reduced GSH by liquid chromatography-tandem mass spectrometry; assay type: ADME; settings: read-out: Stability
Procedure, shortened: (§1)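 Substrate (5 µM final) was incubated at 37°C with HLMs (1 mg/ml; boiled HLMs as negative control) in 0.1 M phosphate buffer with 3.3 mM MgCl2 and 1 mM β-NADPH, with or without 5 mM reduced GSH. Aliquots were taken at 1, 5, 10, 15, 30, 45, 60 and 120 min and quenched with ice-cold acetonitrile containing internal standard. Samples were analysed by LC-MS/MS, with values given as percent of the analyte/internal-standard peak area ratio at 1 min.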

[3] = Drug metabolism in human liver microsomes assessed as stability after 5 mins relative to control in presence of reduced GSH by liquid chromatography-tandem mass spectrometry; assay type: ADME; procedure, shortened: as §1
[4] = Drug metabolism in human liver microsomes assessed as stability after 120 mins relative to control in presence of reduced GSH by liquid chromatography-tandem mass spectrometry; assay type: ADME; settings: read-out: Stability; procedure, shortened: as §1
[5] = tested on: Liver microsome; test: Retention time in human liver microsomes treated with 10 uM […] after 2 hrs by liquid chromatography-tandem mass spectrometry; assay type: ADME
Procedure, shortened: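 17-DMAG (10 µM initial) was incubated with HLMs (1 mg/ml) in 0.1 M phosphate buffer with 3.3 mM MgCl2 and 1 mM β-NADPH at 37°C for 2 h alongside negative controls, then quenched with ice-cold acetonitrile. Samples were run on a C18 column with a 0.1% formic acid/ammonium formate–acetonitrile gradient (10–90% B in 10 min) using MS full scan, MRM, EPI and MS3 scans.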

[6] = tested on: Liver microsome; test: Drug level in human liver microsomes treated with 1 uM 17-DMAG by liquid chromatography-tandem mass spectrometry in presence of 10 uM alpha-naphthoflavone CYP1A2 inhibitor; assay type: ADME
Procedure, shortened: (§2)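 Pooled HLMs in 0.1 M phosphate buffer pH 7.4 with 1 mM β-NADPH, 3.3 mM MgCl2 and the selective inhibitor were preincubated 3 min at 37°C in a shaking water bath. 17-DMAG (1 µM final) was then added and incubated 20 min at 37°C, with parallel no-inhibitor controls. M1, M2, M3, M4 and M6 were quantified by LC-MS/MS MRM. Inhibition was taken as the ratio of metabolite formed with versus without inhibitor.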

[7] = tested on: Liver microsome; test: Drug level in human liver microsomes treated with 1 uM 17-DMAG by liquid chromatography-tandem mass spectrometry in presence of 1 uM tranylcypromine CYP2A6 inhibitor; assay type: ADME; procedure, shortened: as §2
[8] = tested on: Liver microsome; test: Drug level in human liver microsomes treated with 1 uM 17-DMAG by liquid chromatography-tandem mass spectrometry in presence of 1 uM quercetin CYP2C8 inhibitor; assay type: ADME; procedure, shortened: as §2
[9] = tested on: Liver microsome; test: Drug level in human liver microsomes treated with 1 uM 17-DMAGby liquid chromatography-tandem mass spectrometry in presence of 1 uM sulfaphenazole CYP2C9 inhibitor; assay type: ADME; procedure, shortened: as §2
[10] = tested on: Liver microsome; test: Drug level in human liver microsomes treated with 1 uM 17-DMAG by liquid chromatography-tandem mass spectrometry in presence of 10 uM ticlopidine CYP2B6 inhibitor; assay type: ADME; procedure, shortened: as §2
[11] = tested on: Liver microsome; test: Drug level in human liver microsomes treated with 1 uM 17-DMAG by liquid chromatography-tandem mass spectrometry in presence of 1 uM quinidine CYP2D6 inhibitor; assay type: ADME; procedure, shortened: as §2
[12] = tested on: Liver microsome; test: Drug level in human liver microsomes treated with 1 uM 17-DMAG by liquid chromatography-tandem mass spectrometry in presence of 10 uM diethyldithiocarbamate CYP2E1 inhibitor; assay type: ADME; procedure, shortened: as §2
[13] = target: Cytochrome P450 3A4 (Homo sapiens, UniProt P08684); test: Drug level assessed as human recombinant CYP3A4-mediated oxidative metabolism treated with 1 uM 17-DMAG after 30 mins by liquid chromatography-tandem mass spectrometry; assay type: ADME; settings: recombinant enzyme, 0.5 h
Cytochrome P450 3A4, sequence (P08684 whole entry): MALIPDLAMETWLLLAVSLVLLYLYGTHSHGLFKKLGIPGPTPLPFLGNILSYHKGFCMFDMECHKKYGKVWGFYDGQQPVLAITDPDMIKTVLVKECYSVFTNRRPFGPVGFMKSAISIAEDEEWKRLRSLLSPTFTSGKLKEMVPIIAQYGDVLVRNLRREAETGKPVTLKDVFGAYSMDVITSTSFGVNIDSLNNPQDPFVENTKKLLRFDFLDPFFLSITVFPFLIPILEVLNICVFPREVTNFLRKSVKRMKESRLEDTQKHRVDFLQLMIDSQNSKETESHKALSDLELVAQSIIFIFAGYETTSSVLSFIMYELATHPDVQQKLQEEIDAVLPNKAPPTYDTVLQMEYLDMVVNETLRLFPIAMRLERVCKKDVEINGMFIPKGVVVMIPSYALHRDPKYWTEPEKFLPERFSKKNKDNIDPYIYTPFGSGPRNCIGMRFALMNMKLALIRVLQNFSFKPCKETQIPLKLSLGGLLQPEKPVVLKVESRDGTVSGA
Procedure, shortened: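 Recombinant human P450 (E. coli-expressed, coexpressed with cytochrome b5), 20 pmol per 200 µl incubation with 0.2 mg reduced β-NADPH and 3.3 mM MgCl2 in 0.1 M phosphate buffer pH 7.4. Preincubated at 37°C in a shaking water bath, then 1 µM 17-DMAG added. E. coli control microsomes lacking P450 cDNA served as negative control. Metabolite (M1–M4, M6) formation rates were read by LC-MS/MS MRM and expressed as percent of the CYP3A4 rate.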

[14] = tested on: Liver microsome; test: Drug level in boiled human liver microsomes treated with geldanamycin after 2 hrs; assay type: ADME; procedure, shortened: as §1
[15] = tested on: Liver microsome; test: Drug metabolism in human liver microsomes assessed as stability after 45 mins relative to control by liquid chromatography-tandem mass spectrometry; assay type: ADME; settings: 0.75 h; procedure, shortened: as §1
[16] = Terminal half life in human; assay type: ADME, organism-based; settings: in vivo, read-out: beta t1/2 (converted)
[17] = tested on: Liver microsome; test: Drug metabolism in human liver microsomes assessed as 17-aminogeldanamycin formation at 37 degC in presence of reduced GSH by liquid chromatography-tandem mass spectrometry; assay type: ADME; settings: read-out: Km(app)
[18] = tested on: Liver microsome; test: Drug metabolism in human liver microsomes assessed as (4E,6Z,8S,9S,10E,12S,13R,14S,16R)-19-(2-(dimethylamino)ethylamino)-8,13-dihydroxy-14-methoxy-4,10,12,16-tetramethyl-3,20,22-trioxo-2-azabicyclo[16.3.1]docosa-1(21),4,6,10,18-pentaen-9-yl carbamate formation at 1 uM 17-DMAG by liquid chromatography-tandem mass spectrometry in presence of 1 uM ketoconazole CYP3A inhibitor; assay type: ADME
[19] = tested on: Liver microsome; test: Drug metabolism in human liver microsomes assessed as 17-(allylamino)-17-demethoxygeldanamycin hydroquinone formation after 1 hr relative to control by liquid chromatography-tandem mass spectrometry; assay type: ADME; procedure, shortened: as §1

COC1=C2C[C@@H](C)C[C@H](OC)[C@H](O)[C@@H](C)/C=C(\C)[C@H](OC(N)=O)[C@@H](OC)/C=C\C=C(/C)C(=O)NC(=CC1=O)C2=O [GELDANAMYCIN]
remaining at 2 h [1]: 73% | remaining at 5 min [2]: 75.3% | remaining at 5 min [3]: 75.3% | remaining at 2 h [4]: 46.6%

CO[C@H]1/C=C\C=C(/C)C(=O)NC2=CC(=O)C(NCCN(C)C)=C(C[C@@H](C)C[C@H](O)[C@H](O)[C@@H](C)/C=C(\C)[C@@H]1OC(N)=O)C2=O
Retention_time [5]: 7.57 min | Drug metabolism [6]: metabolite_detected | Drug metabolism [7]: metabolite_detected | Drug metabolism [8]: metabolite_detected | Drug metabolism [9]: metabolite_detected | Drug metabolism [10]: metabolite_detected | Drug metabolism [11]: metabolite_detected | Drug metabolism [12]: metabolite_detected | Drug metabolism [13]: metabolite_detected

COc1c(O)cc2c(O)c1C[C@@H](C)C[C@H](OC)[C@H](O)[C@@H](C)/C=C(\C)[C@H](OC(N)=O)[C@@H](OC)/C=C\C=C(/C)C(=O)N2
Drug metabolism [14]: metabolite_detected

CO[C@H]1/C=C\C=C(/C)C(=O)NC2=CC(=O)C(NCCN(C)C)=C(C[C@@H](C)C[C@H](OC)[C@H](O)[C@@H](C)/C=C(\CO)[C@@H]1OC(N)=O)C2=O
Retention_time [5]: 8.21 min | Drug metabolism [6]: metabolite_detected | Drug metabolism [7]: metabolite_detected | Drug metabolism [8]: metabolite_detected | Drug metabolism [9]: metabolite_detected | Drug metabolism [10]: metabolite_detected | Drug metabolism [11]: metabolite_detected | Drug metabolism [12]: metabolite_detected | Drug metabolism [13]: metabolite_detected

C=CCNC1=C2C[C@@H](C)C[C@H](OC)[C@H](O)[C@@H](C)/C=C(\C)[C@H](OC(N)=O)[C@@H](OC)/C=C\C=C(/C)C(=O)NC(=CC1=O)C2=O [TANESPIMYCIN]
Stability [15]: Unstable | half-life [16]: 4 h | Km [17]: 29.1 µM

CO[C@H]1C[C@H](C)CC2=C(NCCN(C)C)C(=O)C=C(NC(=O)/C(C)=C/C=C\[C@H](O)[C@@H](OC(N)=O)/C(C)=C/[C@H](C)[C@H]1O)C2=O
Retention_time [5]: 7.13 min | Drug metabolism [6]: metabolite_detected | Drug metabolism [7]: metabolite_detected | Drug metabolism [8]: metabolite_detected | Drug metabolism [9]: metabolite_detected | Drug metabolism [10]: metabolite_detected | Drug metabolism [11]: metabolite_detected | Drug metabolism [12]: metabolite_detected | Drug metabolism [18]: metabolite_not_detected | Drug metabolism [13]: metabolite_detected

CO[C@H]1/C=C\C=C(/C)C(=O)NC2=CC(=O)C(NC(O)CN(C)C)=C(C[C@@H](C)C[C@H](OC)[C@H](O)[C@@H](C)/C=C(\C)[C@@H]1OC(N)=O)C2=O (some centres not stated)
Retention_time [5]: 9.04 min | Drug metabolism [6]: metabolite_detected | Drug metabolism [7]: metabolite_detected | Drug metabolism [8]: metabolite_detected | Drug metabolism [9]: metabolite_detected | Drug metabolism [10]: metabolite_detected | Drug metabolism [11]: metabolite_detected | Drug metabolism [12]: metabolite_detected | Drug metabolism [13]: metabolite_detected

CO[C@H]1/C=C\C=C(/C)C(=O)NC2=CC(=O)C(/N=C/CN(C)C)=C(C[C@@H](C)C[C@H](OC)[C@H](O)[C@@H](C)/C=C(\C)[C@@H]1OC(N)=O)C2=O
Retention_time [5]: 8.4 min

C=CCNc1c(O)cc2c(O)c1C[C@@H](C)C[C@H](OC)[C@H](O)[C@@H](C)/C=C(\C)[C@H](OC(N)=O)[C@@H](OC)/C=C\C=C(/C)C(=O)N2 [RETASPIMYCIN]
Drug metabolism [19]: metabolite_not_detected

— ChEMBL document CHEMBL3526066, “In vitro metabolism of 17-(dimethylaminoethylamino)-17-demethoxygeldanamycin in human liver microsomes” (Drug Metab Dispos, 2011)
